CHT PAM = allosterically activates the human high affinity choline transporter | Q9GZV3 | AID 488977 | 310,000 tested, 0.49% active | B-score at 10 µM | CHT-expressing cells, membrane potential dye, choline EC20; stronger effect = higher value; LV-AA mutant CHT in HEK293 cells;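 active = initial fluorescence not abnormally high and integrated response B-score, plate-corrected, over 3 SD above library mean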
Target sequence (Q9GZV3 whole entry, looked up): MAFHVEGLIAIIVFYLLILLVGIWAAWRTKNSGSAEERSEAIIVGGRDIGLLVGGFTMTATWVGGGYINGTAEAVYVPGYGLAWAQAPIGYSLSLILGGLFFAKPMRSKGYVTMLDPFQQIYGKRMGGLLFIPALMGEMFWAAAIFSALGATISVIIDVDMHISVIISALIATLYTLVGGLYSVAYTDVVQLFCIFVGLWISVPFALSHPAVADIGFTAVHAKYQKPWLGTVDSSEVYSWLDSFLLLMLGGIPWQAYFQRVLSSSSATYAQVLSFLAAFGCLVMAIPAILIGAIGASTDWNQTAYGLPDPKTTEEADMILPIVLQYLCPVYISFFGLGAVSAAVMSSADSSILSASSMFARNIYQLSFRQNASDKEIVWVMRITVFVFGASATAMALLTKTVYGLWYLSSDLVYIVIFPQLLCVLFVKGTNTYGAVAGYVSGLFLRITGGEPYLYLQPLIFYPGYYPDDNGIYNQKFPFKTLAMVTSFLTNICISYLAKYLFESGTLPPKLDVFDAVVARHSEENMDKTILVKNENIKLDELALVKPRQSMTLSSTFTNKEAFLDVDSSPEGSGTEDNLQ
CHT inh = inhibitors of human choline transporter CHT. Q9GZV3. CHT-expressing cells, membrane potential dye, choline response; stronger effect = lower value. B-score at 10 µM. 310,000 tested, 0.86% active. AID 488975;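 active = B-score over 3 SD under the library average, and starting fluorescence ratio not unusually high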;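 also: choline stimulus applied at its EC90 after an EC20 pre-addition; B-score computed on integrated fluorescence ratio after choline addition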
Cl transport mod = modulates chloride dependent transport by human KCC2 | KCC2 cells, thallium flux FluoZin-2 fluorescence | B-score of Tl+ flux slope (higher = more flux/activation; lower = inhibition) at 10 µM | 190,000 tested, 2.2% active | AID 1456 | Q9H2X9;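 active = thallium flux slope and its plate-corrected score both differing from the plate sample mean at a set confidence after two filtering rounds, in either direction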;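 also: slope of fluorescence scaled to starting intensity during 10 to 20 s after thallium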
Rad51 HR inh = blocks human Rad51 in homologous recombination. Q06609. hRad51 DNA strand exchange, fluorescence dequenching. inhibition, % at 10 µM. 200,000 tested, 0.085% active. AID 1385;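 active = inhibition above 40% at the single screening dose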
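Read-out basis: percent inhibition relative to plate controls and blanks / Assay system: human Rad51 nucleoprotein filaments preassembled on unlabelled ssDNA / Timing: filaments 15 min 37 °C, then compound 30 min / Control set: per-plate controls and blanks / Technique: fluorescence dequenching at 485/520 nm / Compound: 10 µM final, single point / Also added: Fluorescein- and BHQ1-tagged 47-mer duplex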
KCC2 secondary = KCC2 (human) modulation, secondary assay | shares compounds with Cl transport mod | HEK293-KCC2, thallium flux, FluoZin2 fluorescence; stronger effect = higher value | normalised thallium flux (F/F0 slope) at 10 µM | 3,700 tested, 15% active | AID 1713;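 active = thallium flux slope above the same plate's solvent-only control mean plus 3 SD; inconclusive = the two replicate wells disagree; inactive = no significant difference from solvent-only control wells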
KCC2 bumet counter = thallium flux persisting under bumetanide in KCC2 cells, counter-screen secondary assay | shares compounds with Cl transport mod | HEK293-KCC2 + bumetanide/ouabain, thallium flux FluoZin2; stronger effect = higher value | normalized thallium flux at 10 µM | AID 1714 | 3,700 tested, 49% active;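 active = thallium entry rate above the same plate's blocked-transporter control wells by more than 3 SD; inconclusive = the two repeat wells disagree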;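 also: raw slope of fluorescence over initial fluorescence between 10 and 20 s after thallium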
KCC2 secondary2 = confirmation of human KCC2 transport modulators | normalized thallium flux at 10 µM | HEK293-KCC2, thallium flux FluoZin2 fluorescence; actives lie on both sides; F/F0 rise rate, 10–20 s post-thallium | 3,700 tested, 23% active | AID 1715 | shares compounds with Cl transport mod;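 active = thallium flux slope more than 3 SD above or below the plate's solvent-only control mean, mostly below; inconclusive = the two repeat wells disagreed; inactive = no significant shift from solvent-only controls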
HEK293 Tl flux = parental HEK flux effect, counter-screen | thallium flux rate (normalised fluorescence) at 10 µM | 3,700 tested, 46% active | HEK293 parental cells, thallium flux FluoZin2, ouabain; baseline-ratio fluorescence slope, 10–20 s after thallium | shares compounds with Cl transport mod;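 active = thallium flux rate significantly above the same plate's solvent-only control wells, beyond their mean plus 3 SD; inconclusive = the two replicate wells gave conflicting results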
KCC2 ouabain = modulates human KCC2 on retest with ouabain; AID 1717; shares compounds with Cl transport mod; raw Tl+ flux slope (below DMSO = inhibition, above = activation) at 10 µM; 3,700 tested, 48% active; HEK293-KCC2, thallium flux FluoZin2 fluorescence; bidirectional: low = inhibitor, high = activator;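 active = thallium flux slope beyond 3 SD from same-plate DMSO control mean in most replicates, usually higher, sometimes lower; inconclusive = repeat tests gave conflicting results; inactive = no significant difference from controls in most replicates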;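 also: slope of initial-normalized fluorescence between seconds 10 and 20 after thallium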
HEK293 Tl flux2 = counter-screen for KCC2 modulators: effect in parental HEK293 cells | AID 1718 | thallium flux slope at 10 µM | thallium flux FluoZin-2 fluorescence slope | shares compounds with Cl transport mod | 3,700 tested, 33% active;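 active = thallium flux slope above the same plate's solvent-control mean plus 3 SD in both duplicate wells; inconclusive = duplicate wells that disagreed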;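 also: run without ouabain in cells lacking the KCC2 cotransporter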
Hits are given with their value; n = inactive; u = inconclusive; x = no result shown. The list is not random: actives were taken first. Their share in the collection is about 2.6%.

SMILES	CHT PAM	CHT inh	Cl transport mod	Rad51 HR inh	KCC2 secondary	KCC2 bumet counter	KCC2 secondary2	HEK293 Tl flux	KCC2 ouabain	HEK293 Tl flux2
CCCCC(NC(C)=O)c1nc2ccccc2n1CCCC (stereo not drawn)	n	n	5.95	x	n	n	n	u	n	n
Nc1ncnc(Nc2ccccc2)n1	n	n	x	x	x	x	x	x	x	x
O=C(Cn1nnc2c(cnn2-c2ccc(F)cc2)c1=O)Nc1ccccc1C(F)(F)F	n	n	-3.86	n	n	u	n	n	0.0169	n
O=C(NCc1cccnc1)c1ccc(-c2ccc(Cl)cc2)o1	n	n	x	n	x	x	x	x	x	x
O=C(Cc1cccs1)Nc1cccc(C(=O)Nc2ccc(C(=O)O)cc2)c1	n	n	n	n	x	x	x	x	x	x
CSc1ccccc1NC(=S)Nc1ccccc1C(F)(F)F	n	n	4.73	n	n	0.0115	n	0.0125	u	n
COC(=O)C(C)Sc1snnc1-c1ccccc1 (stereo not drawn)	n	n	x	n	n	n	n	u	n	n
Cc1cccc(/C=N/NC(=O)C(C)Nc2cccc3ccccc23)n1 (stereo not drawn)	n	n	x	n	n	n	n	n	n	n
COc1ccccc1Sc1nc(-c2ccccn2)ncc1OC	n	n	x	n	x	x	x	x	x	x
Cc1oc(-c2ccccc2Cl)nc1CS(=O)(=O)CC(=O)NCCN1CCOCC1	n	n	x	x	x	x	x	x	x	x
COCCn1c(-c2ccc(NC(C)=O)cc2)nc2c1c(=O)[nH]c(=O)n2CC(C)C	n	n	x	x	x	x	x	x	x	x
Cc1ccc(-n2cc(-c3ccc([N+](=O)[O-])cc3)[nH]c2=S)c(C)c1	n	n	26	n	u	0.099	0.077	0.086	0.081	0.055
COc1ccc(N2CCN(C(=O)CCCOc3cc(=O)n(C)c4ccccc34)CC2)cc1	n	n	n	n	x	x	x	x	x	x
COC(=O)c1cc(Sc2cccc(Cl)c2Cl)ccn1	n	n	-2.93	n	n	n	u	0.00614	0.0142	n
CCOC(=O)c1c(NC(=O)CSc2nncs2)sc(C)c1-c1ccccc1	n	n	n	n	x	x	x	x	x	x
C=C(C)c1cccc(C(C)(C)NC(=O)N2CCCC(C(N)=O)C2)c1 (stereo not drawn)	n	n	n	n	x	x	x	x	x	x
O=C(O)CCc1nn2c3ccccc3n(Cc3ccccc3)c2nc1=O	n	n	x	x	x	x	x	x	x	x
Cc1ccc(S(=O)(=O)N(C)c2nc3ccccc3[nH]c2=S)cc1	n	n	88.6	n	0.0387	0.0866	u	0.0648	0.0651	0.0192
CC(=O)Oc1c(C)c(C)c2c(c1C)CC[C@@](C)(CCC[C@H](C)CCC[C@H](C)CCCC(C)C)O2	n	n	x	x	x	x	x	x	x	x
CN1C(C(=O)NCCc2cccs2)CC2Cn3c(nc4cc5ccccc5cc43)C21 (stereo not drawn)	n	n	-2.8	n	n	n	n	n	n	n
COc1cc(C(=O)NC(=S)N(C)Cc2ccccc2)cc(OC)c1OC	n	n	10.9	n	0.0184	0.0508	n	0.0168	0.0334	0.0122
S=c1[nH]nc(C2(c3ccccc3)CCCC2)o1	n	n	-3.14	n	n	n	0.0233	n	0.0184	n
O=C(O)c1cc(-c2ccc(/C=N/N3C(=O)C4C5C=CC(CC5)C4C3=O)o2)ccc1Cl (stereo not drawn)	n	n	-9.69	n	n	u	n	n	n	n
COc1cc(/C=C/c2noc(-c3ccccc3O)n2)ccc1OC(C)=O	n	n	-5.5	n	n	n	n	n	n	n
Cc1ccc(CN(C(=O)COc2ccc(C)c(C)c2)C2CCS(=O)(=O)C2)o1 (stereo not drawn)	n	n	x	x	x	x	x	x	x	x
SMILES	CHT PAM	CHT inh	Cl transport mod	Rad51 HR inh	KCC2 secondary	KCC2 bumet counter	KCC2 secondary2	HEK293 Tl flux	KCC2 ouabain	HEK293 Tl flux2
c1ccc(-c2noc(-c3ccccc3-c3ccccc3)n2)cc1	n	n	5.63	n	n	n	n	n	n	n
CCN(CC)/C(Sc1ccccc1)=C(\C(Cl)=C(Cl)Cl)[N+](=O)[O-]	n	n	-4.9	n	n	u	u	0.0064	u	n
CCOC(=O)c1cnc2ncnn2c1N	n	n	n	n	x	x	x	x	x	x
COC(=O)[C@H](Cc1ccccc1)NC(=O)NCCc1ccccc1F	n	n	x	x	x	x	x	x	x	x
COc1ccc(C(=O)c2no[n+]([O-])c2C(=O)c2ccc(OC)cc2)cc1	n	n	n	n	x	x	x	x	x	x
CC(C)(C)c1ccc2c(c1)N(CC(=O)N1CCOCC1)C(=O)CO2	n	n	x	x	x	x	x	x	x	x
Cc1c(Cl)cccc1NC(=O)NCc1ccncc1	n	n	n	n	x	x	x	x	x	x
CCN(CC)Cc1c(O)ccc2c(C)c(CC(=O)OC)c(=O)oc12	n	n	x	n	n	u	n	n	n	n
Cc1ccc(S(=O)(=O)N(CC(=O)NCCSCc2ccco2)c2ccc(F)cc2)cc1	n	n	-4.26	x	n	n	n	n	0.0159	n
O=C(N/N=C/c1cc(Br)c(Br)s1)c1ccncc1	n	n	6.51	n	n	0.0145	n	0.00968	u	n
O=C(NNC(=S)Nc1ccc(Cl)c(Cl)c1)c1ccccn1	n	n	11.1	n	0.0131	0.0369	n	0.0186	0.0512	0.0117
CN1C(=O)C(O)(C2COC(C)(C)CC2=O)c2ccccc21 (stereo not drawn)	n	n	x	n	x	x	x	x	x	x
CSc1sc(-c2n[nH]c(=S)n2C)c2c1C=CCC2	n	n	4.34	n	n	0.0149	n	0.00926	u	u
O=C(N/N=C/c1cc(Br)cc(Br)c1O)c1ccncc1	n	n	-4.52	n	n	0.000551	0.0171	0.00277	0.0078	0.00456
CC(=O)N1c2ccc(S(=O)(=O)N3CCC(C(=O)Nc4cccc(Cl)c4)CC3)cc2CC1C (stereo not drawn)	n	n	x	x	x	x	x	x	x	x
Cc1cccc(OCC(=O)Nc2ccccc2N2CCCCC2)c1	n	n	x	n	x	x	x	x	x	x
CCCCN(CC)CCCNC(=O)c1ccc(CS(=O)(=O)c2c(Cl)cccc2Cl)o1	n	n	x	x	x	x	x	x	x	x
CCn1c(NC(=O)c2ccccc2)nc2ccccc21	n	n	30.7	n	n	0.0181	n	0.0161	u	0.0161

Compound activity from PubChem BioAssay.
